Experimental data: ChEMBL document CHEMBL1255509, “Structure-activity relationship of boronic acid derivatives of tyropeptin: proteasome inhibitors” (Bioorg Med Chem Lett, 2010)

Key:
[1] = Inhibition of trypsin like activity of partially purified human proteasome; type: subcellular
How it was run: (§1)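 Purified 20S proteasome isolated from human erythrocytes served as the enzyme source. Inhibition is reported as IC50.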

[2] = Cytotoxicity against human RPMI8226 cells; type: cell-based; details: RPMI-8226
[3] = Inhibition of chymotrypsin like activity of partially purified human proteasome; type: subcellular; how it was run: as §1
[4] = Inhibition of caspase like activity of partially purified human proteasome; type: subcellular; how it was run: as §1

Row | Compound | IC50 [1] | IC50 [3] | IC50 [4] | IC50 [2]
1 | COc1ccc(C[C@H](NC(=O)[C@@H](NC(=O)[C@H](Cc2ccc(OC)cc2)NC(=O)c2cc(Cl)ccn2)C(C)C)B(O)O)cc1 | 15 µM | 88 nM | 21 µM | 39 nM
2 | COc1ccc(C[C@H](NC(=O)[C@@H](NC(=O)[C@H](Cc2ccc(OC)cc2)NC(=O)Cc2ccc3ccccc3c2)C(C)C)B(O)O)cc1 | 12 µM | 22 nM | 29 µM | 170 nM
3 | COc1ccc(C[C@H](NC(=O)[C@@H](NC(=O)[C@H](Cc2ccc(OC)cc2)NC(=O)Cc2cccc(Oc3ccccc3)c2)C(C)C)B(O)O)cc1 | 1.1 µM | 4.1 nM | 29 µM | 190 nM
4 | COc1ccc(C[C@H](NC(=O)[C@@H](NC(=O)[C@H](Cc2ccc(OC)cc2)NC(=O)c2nccc3ccccc23)C(C)C)B(O)O)cc1 | 10 µM | 41 nM | 19 µM | 34 nM
5 | COc1ccc(C[C@H](NC(=O)[C@@H](NC(=O)[C@H](Cc2ccc(OC)cc2)NC(=O)c2cc3ccccc3cn2)C(C)C)B(O)O)cc1 | 9 µM | 59 nM | 11 µM | 93 nM
6 | COc1ccc(C[C@H](NC(=O)[C@@H](NC(=O)[C@H](Cc2ccc(OC)cc2)NC(=O)c2ccc3cnccc3c2)C(C)C)B(O)O)cc1 | > 40 µM | 380 nM | > 40 µM | 260 nM
7 | COc1ccc(C[C@H](NC(=O)[C@@H](NC(=O)[C@H](Cc2ccc(OC)cc2)NC(=O)Cc2ccc3ccccc3n2)C(C)C)B(O)O)cc1 | 5.4 µM | 100 nM | 16 µM | 73 nM
8 | COc1ccc(C[C@H](NC(=O)[C@@H](NC(=O)[C@H](Cc2ccc(OC)cc2)NC(=O)c2cnc3ccccc3c2)C(C)C)B(O)O)cc1 | 10 µM | 56 nM | 32 µM | 54 nM
9 | COc1ccc(C[C@H](NC(=O)[C@@H](NC(=O)[C@H](Cc2ccc(OC)cc2)NC(=O)c2ccnc3ccccc23)C(C)C)B(O)O)cc1 | 8.6 µM | 49 nM | 24 µM | 49 nM
10 | COc1ccc(C[C@H](NC(=O)[C@@H](NC(=O)[C@H](Cc2ccc(OC)cc2)NC(=O)c2cccc3cccnc23)C(C)C)B(O)O)cc1 | 18 µM | 93 nM | 16 µM | 56 nM
11 | COc1ccc(C[C@H](NC(=O)[C@@H](NC(=O)[C@H](Cc2ccc(OC)cc2)NC(=O)c2cnccn2)C(C)C)B(O)O)cc1 | 19 µM | 240 nM | 33 µM | 17 nM
12 | COc1ccc(C[C@H](NC(=O)[C@@H](NC(=O)[C@H](Cc2ccc(OC)cc2)NC(=O)c2cccnc2)C(C)C)B(O)O)cc1 | > 40 µM | 500 nM | > 40 µM | 870 nM
13 | COc1ccc(C[C@H](NC(=O)[C@@H](NC(=O)[C@H](Cc2ccc(OC)cc2)NC(=O)c2ccncc2)C(C)C)B(O)O)cc1 | > 40 µM | 2300 nM | > 40 µM | 870 nM
14 | COc1ccc(C[C@H](NC(=O)[C@@H](NC(=O)[C@H](Cc2ccc(OC)cc2)NC(=O)c2ncccc2C)C(C)C)B(O)O)cc1 | 20 µM | 85 nM | > 40 µM | 14 nM
15 | COc1ccc(C[C@H](NC(=O)[C@@H](NC(=O)[C@H](Cc2ccc(OC)cc2)NC(=O)c2ncccc2F)C(C)C)B(O)O)cc1 | 24 µM | 140 nM | 25 µM | 4.9 nM
16 | COc1ccc(C[C@H](NC(=O)[C@@H](NC(=O)[C@H](Cc2ccc(OC)cc2)NC(=O)c2ncccc2Cl)C(C)C)B(O)O)cc1 | 20 µM | 83 nM | 20 µM | 9.7 nM
17 | COc1ccc(C[C@H](NC(=O)[C@@H](NC(=O)[C@H](Cc2ccc(OC)cc2)NC(=O)c2nc(Cl)ccc2Cl)C(C)C)B(O)O)cc1 | 13 µM | 53 nM | 26 µM | 14 nM
18 | COc1ccc(C[C@H](NC(=O)[C@@H](NC(=O)[C@H](Cc2ccc(OC)cc2)NC(=O)c2cc(C(F)(F)F)ccn2)C(C)C)B(O)O)cc1 | 20 µM | 150 nM | 25 µM | 53 nM
19 | COc1ccc(C[C@H](NC(=O)[C@@H](NC(=O)[C@H](Cc2ccc(OC)cc2)NC(=O)c2ccc(C(F)(F)F)cn2)C(C)C)B(O)O)cc1 | 19 µM | 110 nM | 28 µM | 47 nM
20 | COc1ccc(C[C@H](NC(=O)[C@@H](NC(=O)[C@H](Cc2ccc(OC)cc2)NC(=O)c2ncccc2OC)C(C)C)B(O)O)cc1 | 31 µM | 130 nM | 26 µM | 41 nM
21 | COc1ccc(C[C@H](NC(=O)[C@@H](NC(=O)[C@H](Cc2ccc(OC)cc2)NC(=O)c2cc(OC)ccn2)C(C)C)B(O)O)cc1 | 16 µM | 87 nM | 20 µM | 13 nM
22 | COc1ccc(C[C@H](NC(=O)[C@@H](NC(=O)[C@H](Cc2ccc(OC)cc2)NC(=O)c2ccc(OC)cn2)C(C)C)B(O)O)cc1 | 14 µM | 94 nM | 21 µM | 13 nM
23 | COc1ccc(C[C@H](NC(=O)[C@@H](NC(=O)[C@H](Cc2ccc(OC)cc2)NC(=O)c2cc([N+](=O)[O-])ccn2)C(C)C)B(O)O)cc1 | 19 µM | 190 nM | 34 µM | 48 nM
24 | COc1ccc(C[C@H](NC(=O)[C@@H](NC(=O)[C@H](Cc2ccc(OC)cc2)NC(=O)c2cc(N(C)C)ccn2)C(C)C)B(O)O)cc1 | 15 µM | 110 nM | 21 µM | 44 nM
25 | COc1ccc(C[C@H](NC(=O)CNC(=O)[C@H](Cc2ccc(OC)cc2)NC(=O)c2ccccn2)B(O)O)cc1 | > 40 µM | 260 nM | 34 µM | 24 nM
26 | COc1ccc(C[C@H](NC(=O)[C@H](C)NC(=O)[C@H](Cc2ccc(OC)cc2)NC(=O)c2ccccn2)B(O)O)cc1 | > 40 µM | 110 nM | > 40 µM | 57 nM
27 | COc1ccc(C[C@H](NC(=O)[C@@H](NC(=O)[C@H](Cc2ccc(OC)cc2)NC(=O)Cc2cccc3ccccc23)C(C)C)B(O)O)cc1 | > 40 µM | 19 nM | 39 µM | 28 nM
28 | CC(C)C[C@H](NC(=O)[C@H](Cc1ccccc1)NC(=O)c1cnccn1)B(O)O [BORTEZOMIB] | > 40 µM | 39 nM | 0.75 µM | 8.8 nM

Second part, led by results:

Row | IC50 [1] | IC50 [3] | IC50 [4] | Compound | IC50 [2]
29 | 40 µM | 230 nM | 23 µM | COc1ccc(C[C@H](NC(=O)[C@@H](NC(=O)[C@H](Cc2ccc(OC)cc2)NC(=O)c2ccccn2)C(C)C)B(O)O)cc1 | 13 nM
30 | 20 µM | 140 nM | 30 µM | COc1ccc(C[C@H](NC(=O)[C@@H](NC(=O)[C@H](Cc2ccc(OC)cc2)NC(=O)c2cc(C)ccn2)C(C)C)B(O)O)cc1 | 14 nM
31 | 14 µM | 120 nM | 30 µM | COc1ccc(C[C@H](NC(=O)[C@@H](NC(=O)[C@H](Cc2ccc(OC)cc2)NC(=O)c2ccc(C)cn2)C(C)C)B(O)O)cc1 | 14 nM
32 | 17 µM | 88 nM | 30 µM | COc1ccc(C[C@H](NC(=O)[C@@H](NC(=O)[C@H](Cc2ccc(OC)cc2)NC(=O)c2cccc(C)n2)C(C)C)B(O)O)cc1 | 14 nM
33 | 14 µM | 81 nM | 30 µM | COc1ccc(C[C@H](NC(=O)[C@@H](NC(=O)[C@H](Cc2ccc(OC)cc2)NC(=O)c2ccc(F)cn2)C(C)C)B(O)O)cc1 | 19 nM
34 | 20 µM | 110 nM | 27 µM | COc1ccc(C[C@H](NC(=O)[C@@H](NC(=O)[C@H](Cc2ccc(OC)cc2)NC(=O)c2cccc(F)n2)C(C)C)B(O)O)cc1 | 15 nM
35 | 15 µM | 83 nM | 16 µM | COc1ccc(C[C@H](NC(=O)[C@@H](NC(=O)[C@H](Cc2ccc(OC)cc2)NC(=O)c2ccc(Cl)cn2)C(C)C)B(O)O)cc1 | 39 nM
36 | 10 µM | 100 nM | 23 µM | COc1ccc(C[C@H](NC(=O)[C@@H](NC(=O)[C@H](Cc2ccc(OC)cc2)NC(=O)c2cccc(Cl)n2)C(C)C)B(O)O)cc1 | 29 nM
37 | 17 µM | 61 nM | 20 µM | COc1ccc(C[C@H](NC(=O)[C@@H](NC(=O)[C@H](Cc2ccc(OC)cc2)NC(=O)c2ncccc2Br)C(C)C)B(O)O)cc1 | 13 nM
38 | 14 µM | 95 nM | 17 µM | COc1ccc(C[C@H](NC(=O)[C@@H](NC(=O)[C@H](Cc2ccc(OC)cc2)NC(=O)c2cc(Br)ccn2)C(C)C)B(O)O)cc1 | 47 nM
39 | 14 µM | 93 nM | 24 µM | COc1ccc(C[C@H](NC(=O)[C@@H](NC(=O)[C@H](Cc2ccc(OC)cc2)NC(=O)c2ccc(Br)cn2)C(C)C)B(O)O)cc1 | 46 nM
40 | 14 µM | 92 nM | 27 µM | COc1ccc(C[C@H](NC(=O)[C@@H](NC(=O)[C@H](Cc2ccc(OC)cc2)NC(=O)c2cccc(Br)n2)C(C)C)B(O)O)cc1 | 44 nM
41 | > 40 µM | 390 nM | 29 µM | COc1ccc(C[C@H](NC(=O)[C@@H](NC(=O)[C@H](Cc2ccc(OC)cc2)NC(=O)c2ncccc2O)C(C)C)B(O)O)cc1 | 52 nM
42 | 21 µM | 240 nM | 26 µM | COc1ccc(C[C@H](NC(=O)[C@@H](NC(=O)[C@H](Cc2ccc(OC)cc2)NC(=O)c2cccc(O)n2)C(C)C)B(O)O)cc1 | 340 nM
43 | 21 µM | 59 nM | 35 µM | COc1ccc(C[C@H](NC(=O)[C@@H](NC(=O)[C@H](Cc2ccc(OC)cc2)NC(=O)c2cccc(OC)n2)C(C)C)B(O)O)cc1 | 51 nM
